Data published in ChEMBL document CHEMBL4422685, “Design, synthesis and evaluation of a series of 5-methoxy-2,3-naphthalimide derivatives as AcrB inhibitors for the reversal of bacterial resistance” (Bioorg Med Chem Lett, 2019).

Assays:
[1] = biological target: T1, Multidrug efflux pump subunit AcrB (Escherichia coli (strain K12)) (UniProt P31224); assay: Inhibition of AcrB in wild-type drug-resistant Escherichia coli […] assessed as potentiation of levofloxacin-induced antimicrobial activity by measuring levofloxacin MIC at 32 ug/ml by checkerboard titration method (reference value: 0.063 ug/ml)
T1 sequence (whole entry): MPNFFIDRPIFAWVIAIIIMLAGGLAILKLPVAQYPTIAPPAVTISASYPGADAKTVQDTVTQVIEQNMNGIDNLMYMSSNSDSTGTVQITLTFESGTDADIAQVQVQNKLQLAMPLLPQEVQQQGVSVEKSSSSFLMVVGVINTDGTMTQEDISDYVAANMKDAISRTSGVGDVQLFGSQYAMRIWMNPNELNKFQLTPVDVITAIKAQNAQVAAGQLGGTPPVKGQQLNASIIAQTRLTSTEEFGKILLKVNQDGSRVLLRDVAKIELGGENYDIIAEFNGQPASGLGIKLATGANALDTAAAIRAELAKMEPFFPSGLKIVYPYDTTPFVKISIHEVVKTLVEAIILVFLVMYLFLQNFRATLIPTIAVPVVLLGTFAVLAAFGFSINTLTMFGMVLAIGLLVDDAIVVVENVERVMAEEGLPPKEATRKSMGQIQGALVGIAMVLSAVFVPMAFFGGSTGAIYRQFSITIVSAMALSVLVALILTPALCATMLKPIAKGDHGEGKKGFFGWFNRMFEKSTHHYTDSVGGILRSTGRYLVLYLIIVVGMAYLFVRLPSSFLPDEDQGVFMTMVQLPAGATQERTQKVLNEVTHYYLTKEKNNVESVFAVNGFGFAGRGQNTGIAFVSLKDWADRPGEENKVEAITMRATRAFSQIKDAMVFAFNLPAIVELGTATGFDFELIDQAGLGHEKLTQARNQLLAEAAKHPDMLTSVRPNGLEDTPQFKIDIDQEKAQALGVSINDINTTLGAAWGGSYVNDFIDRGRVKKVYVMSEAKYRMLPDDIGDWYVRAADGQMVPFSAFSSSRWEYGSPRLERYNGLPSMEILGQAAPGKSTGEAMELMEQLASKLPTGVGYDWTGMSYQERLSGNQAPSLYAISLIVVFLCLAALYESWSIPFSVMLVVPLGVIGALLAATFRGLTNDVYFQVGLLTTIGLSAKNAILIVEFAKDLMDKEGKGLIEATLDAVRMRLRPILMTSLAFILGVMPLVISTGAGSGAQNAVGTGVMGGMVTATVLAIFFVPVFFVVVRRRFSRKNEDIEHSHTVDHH

[2] = biological target: T1, Multidrug efflux pump subunit AcrB (Escherichia coli (strain K12)); assay: Inhibition of AcrB in wild-type drug-resistant Escherichia coli […] assessed as potentiation of chloramphenicol-induced antimicrobial activity by measuring chloramphenicol MIC at 8 ug/ml by checkerboard titration method (Rvb =16 ug/ml)
[3] = biological target: T1, Multidrug efflux pump subunit AcrB (Escherichia coli (strain K12)); assay: Inhibition of AcrB in wild-type drug-resistant Escherichia coli […] assessed as potentiation of levofloxacin-induced antimicrobial activity by measuring levofloxacin MIC at 8 ug/ml by checkerboard titration method (reference value: 0.063 ug/ml)
[4] = biological target: T1, Multidrug efflux pump subunit AcrB (Escherichia coli (strain K12)); assay: Inhibition of AcrB in wild-type drug-resistant Escherichia coli […] assessed as potentiation of chloramphenicol-induced antimicrobial activity by measuring chloramphenicol MIC at 32 ug/ml by checkerboard titration method (Rvb =16 ug/ml)
[5] = biological target: T1, Multidrug efflux pump subunit AcrB (Escherichia coli (strain K12)); assay: Inhibition of AcrB in wild-type drug-resistant Escherichia coli […] assessed as potentiation of tetraphenyl phosphonium chloride-induced antimicrobial activity by measuring tetraphenyl phosphonium chloride MIC at 32 ug/ml by checkerboard titration method (reference value: 1024 ug/ml)
[6] = biological target: T1, Multidrug efflux pump subunit AcrB (Escherichia coli (strain K12)); assay: Inhibition of AcrB in wild-type drug-resistant Escherichia coli […] assessed as potentiation of chloramphenicol-induced antimicrobial activity by measuring chloramphenicol MIC at 128 ug/ml by checkerboard titration method (Rvb =16 ug/ml)
[7] = biological target: T1, Multidrug efflux pump subunit AcrB (Escherichia coli (strain K12)); assay: Inhibition of AcrB in wild-type drug-resistant Escherichia coli […] assessed as potentiation of tetraphenyl phosphonium chloride-induced antimicrobial activity by measuring tetraphenyl phosphonium chloride MIC at 16 ug/ml by checkerboard titration method (reference value: 1024 ug/ml)
[8] = biological target: T1, Multidrug efflux pump subunit AcrB (Escherichia coli (strain K12)); assay: Inhibition of AcrB in wild-type drug-resistant Escherichia coli […] assessed as potentiation of levofloxacin-induced antimicrobial activity by measuring levofloxacin MIC at 128 ug/ml by checkerboard titration method (reference value: 0.063 ug/ml)
Escherichia coli [9] = assay: Disruption of Escherichia coli inner membrane integrity at 128 ug/ml after 10 mins by DiOC2(3) probe based fluorescence assay; assay type: ADME, organism-based; conditions: in vivo
Method in brief: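 Bacterial suspensions pre-exposed to compound for 10 min, then DiOC2(3) added and fluorescence followed to plateau. Cells re-energized with 0.5% glucose; membrane potential (inside negative) read as fluorescence rise to plateau, then collapsed with the proton ionophore CCCP. Untreated cells run alongside.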

[10] = biological target: T1, Multidrug efflux pump subunit AcrB (Escherichia coli (strain K12)); assay: Inhibition of AcrB in wild-type drug-resistant Escherichia coli […] assessed as potentiation of tetraphenyl phosphonium chloride-induced antimicrobial activity by measuring tetraphenyl phosphonium chloride MIC at 128 ug/ml by checkerboard titration method (reference value: 1024 ug/ml)
[11] = biological target: T1, Multidrug efflux pump subunit AcrB (Escherichia coli (strain K12)); assay: Inhibition of AcrB in wild-type drug-resistant Escherichia coli […] assessed as potentiation of levofloxacin-induced antimicrobial activity by measuring levofloxacin MIC at 16 ug/ml by checkerboard titration method (reference value: 0.063 ug/ml)
[12] = biological target: T1, Multidrug efflux pump subunit AcrB (Escherichia coli (strain K12)); assay: Inhibition of AcrB in wild-type drug-resistant Escherichia coli […] assessed as potentiation of erythromycin-induced antimicrobial activity by measuring erythromycin MIC at 64 ug/ml by checkerboard titration method (reference value: 64 ug/ml)
[13] = biological target: T1, Multidrug efflux pump subunit AcrB (Escherichia coli (strain K12)); assay: Inhibition of AcrB in wild-type drug-resistant Escherichia coli […] assessed as potentiation of erythromycin-induced antimicrobial activity by measuring erythromycin MIC at 128 ug/ml by checkerboard titration method (reference value: 64 ug/ml)
[14] = biological target: T1, Multidrug efflux pump subunit AcrB (Escherichia coli (strain K12)); assay: Inhibition of AcrB in wild-type drug-resistant Escherichia coli […] assessed as potentiation of erythromycin-induced antimicrobial activity by measuring erythromycin MIC at 16 ug/ml by checkerboard titration method (reference value: 64 ug/ml)
Escherichia coli [15] = assay: Toxicity against AcrB deficient Escherichia coli AcrB lacking at 128 ug/ml; assay type: organism-based; conditions: in vivo
Method in brief: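 MIC determination against wild-type resistant E. coli BW25113 and an isogenic acrB-deleted strain; highest concentration tested 128 mg/L.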

[16] = biological target: T1, Multidrug efflux pump subunit AcrB (Escherichia coli (strain K12)); assay: Inhibition of AcrB in wild-type drug-resistant Escherichia coli […] assessed as potentiation of erythromycin-induced antimicrobial activity by measuring erythromycin MIC at 8 ug/ml by checkerboard titration method (reference value: 64 ug/ml)
[17] = biological target: T1, Multidrug efflux pump subunit AcrB (Escherichia coli (strain K12)); assay: Inhibition of AcrB in wild-type drug-resistant Escherichia coli […] assessed as potentiation of chloramphenicol-induced antimicrobial activity by measuring chloramphenicol MIC at 64 ug/ml by checkerboard titration method (Rvb =16 ug/ml)

Compound	MIC [1] [µg/mL]	MIC [2] [µg/mL]	MIC [3] [µg/mL]	MIC [4] [µg/mL]	MIC [5] [µg/mL]	MIC [6] [µg/mL]	MIC [7] [µg/mL]	MIC [8] [µg/mL]	Activity (Escherichia coli [9])	MIC [10] [µg/mL]	MIC [11] [µg/mL]	MIC [12] [µg/mL]	MIC [13] [µg/mL]	MIC [14] [µg/mL]	Activity (Escherichia coli [15])	MIC [16] [µg/mL]	MIC [17] [µg/mL]
COc1cccc2cc3c(cc12)C(=O)N(C1CCCC1)C3=O	0.063	16	0.063	16	1020	16	1020	0.063	Non-Toxic	1020	0.063	16	8	64	Non-Toxic	64	16
COc1ccccc1CN1C(=O)c2cc3cccc(OC)c3cc2C1=O	0.0039	16	0.016	16	1020	16	1020	0.0019	Non-Toxic	512	0.0039	64	64	64	Non-Toxic	64	16
CCc1ccccc1N1C(=O)c2cc3cccc(OC)c3cc2C1=O	0.0313	16	0.063	16	1020	8	1020	0.0313	Non-Toxic	512	0.063	64	32	64	Non-Toxic	64	16
COc1cccc2cc3c(cc12)C(=O)N(c1ccccc1Cl)C3=O	0.063	16	0.063	16	1020	16	1020	0.063	Non-Toxic	512	0.063	64	16	64	Non-Toxic	64	16
COc1cccc2cc3c(cc12)C(=O)N(Cc1ccccc1)C3=O	0.063	16	0.063	16	1020	8	1020	0.063	Non-Toxic	512	0.063	32	16	32	Non-Toxic	32	16
